Calls of active or inactive are those of the source.
How the values were obtained:
[1] = tested on: INS1; experiment: Effect on ATF4 mRNA level in rat INS-1 cells up to 10 uM after 8 hrs by qRT-PCR analysis; type: ADME, cell-based; details: ins1, 8 h
How it was run: (§1)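 INS-1 cells, 4×10^5 per well, were exposed to tunicamycin 0.1 μg/mL with compound or DMSO for 8 h. qRT-PCR for ATF4, CHOP, Bip, GRP94, or spliced XBP1 using splicing-specific primers. Values were normalized to cyclophilin A by ΔΔCt and given as fold over untreated control. Triplicate wells, 3 independent experiments.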

[2] = tested on: INS1; experiment: Cytoprotective activity in rat INS-1 cells assessed as protection against tunicamycin-induced ER stress-mediated reduction reduction in cell viability up to 10 uM after 3 days by MTT assay; type: functional, cell-based
How it was run: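 INS-1 cells, 3×10^3 per well, were exposed to tunicamycin 0.1 μg/mL with compound for 72 h. MTT was added for 3 h at 37 °C, then crystal-dissolving solution for 4 h, and absorbance read at 570 nm. Triplicate wells, three independent experiments.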

[3] = tested on: INS1; experiment: Cytoprotective activity against tunicamycin ER stress-induced apoptosis in rat INS-1 cells assessed as inhibition of tunicamycin-induced cleaved PARP expression up to 1 uM after 24 hrs by Western blot analysis; type: functional, cell-based
How it was run: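 INS-1 cells, 8×10^5 per 60-mm dish, were exposed to tunicamycin 0.1 μg/mL plus compound or DMSO for 24 h. 20 μg lysate protein was run on 7% SDS-PAGE and immunoblotted for cleaved caspase-3 and PARP (1:1000), with α-tubulin as loading control; 3 independent experiments.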

[4] = tested on: INS1; experiment: Protection against tunicamycin ER stress-induced suppression of MafA mRNA expression in rat INS-1 cells up to 1 uM after 24 hrs by qRT-PCR analysis; type: functional, cell-based
How it was run: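 INS-1 cells were exposed to tunicamycin 0.1 μg/mL with compound or DMSO for 24 h. INS1, INS2, PDX1 and MafA mRNA were measured by qRT-PCR and normalized to cyclophilin A by the comparative Ct method. Triplicate wells, 3 independent experiments.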

[5] = biological target: T1, Cyclic AMP-dependent transcription factor ATF-6 alpha (Rattus norvegicus) (UniProt G3V909); experiment: Inhibition of tunicamycin ER stress-induced ATF6 activation in rat INS-1 cells assessed as suppression of increase in Bip mRNA levels up to 10 uM after 8 hrs by qRT-PCR analysis; type: cell-based; how it was run: as §1
T1 sequence (whole entry): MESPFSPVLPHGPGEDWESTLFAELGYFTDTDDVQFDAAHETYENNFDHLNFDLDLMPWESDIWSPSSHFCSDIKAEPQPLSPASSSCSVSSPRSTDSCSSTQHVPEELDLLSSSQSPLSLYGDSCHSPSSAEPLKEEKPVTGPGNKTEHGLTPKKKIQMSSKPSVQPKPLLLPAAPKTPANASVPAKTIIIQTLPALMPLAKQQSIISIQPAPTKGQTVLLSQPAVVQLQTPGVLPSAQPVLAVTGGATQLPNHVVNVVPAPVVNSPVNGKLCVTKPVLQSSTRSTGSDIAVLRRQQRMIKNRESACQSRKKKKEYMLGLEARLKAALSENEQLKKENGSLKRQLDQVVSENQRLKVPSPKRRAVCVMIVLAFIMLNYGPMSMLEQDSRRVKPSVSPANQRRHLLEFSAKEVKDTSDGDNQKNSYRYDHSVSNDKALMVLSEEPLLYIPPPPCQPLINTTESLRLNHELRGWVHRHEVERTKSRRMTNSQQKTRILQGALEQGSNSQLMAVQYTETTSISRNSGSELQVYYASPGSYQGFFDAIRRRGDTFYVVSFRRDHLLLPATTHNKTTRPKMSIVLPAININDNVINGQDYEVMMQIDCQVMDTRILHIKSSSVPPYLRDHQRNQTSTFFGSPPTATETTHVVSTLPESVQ

[6] = tested on: Mus musculus; experiment: Antidiabetic activity in STZ-induced diabetic overnight fasted C57BL/6 mouse model assessed as blood glucose level at 5 mg/kg, ip administrated qd with streptozotocin for 5 days followed by compound administration alone for 2 more weeks measured at 15 mins post last dose relative to control; type: functional, organism-based
How it was run: (§2)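 Same STZ/compound i.p. regimen in male C57BL/6 mice, vehicle group as control. Intraperitoneal glucose tolerance test in overnight-fasted mice: glucose 2 g/kg i.p., blood glucose read at set times after the glucose load.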

[7] = tested on: Mus musculus; experiment: Antidiabetic activity in STZ-induced diabetic C57BL/6 mouse model assessed as blood glucose level at 5 mg/kg, ip administrated qd with streptozotocin for 5 days followed by compound administration alone for 2 more weeks measured on every third day during 5 hr fasting (reference value: 422 mg/dL); type: functional
[8] = tested on: Mus musculus; experiment: Antidiabetic activity in STZ-induced diabetic overnight fasted C57BL/6 mouse model assessed as blood glucose level at 5 mg/kg, ip administrated qd with streptozotocin for 5 days followed by compound administration alone for 2 more weeks measured at 30 mins post last dose relative to control; type: functional, organism-based; how it was run: as §2
[9] = tested on: Mus musculus; experiment: Antidiabetic activity in STZ-induced diabetic C57BL/6 mouse model assessed as decrease in blood glucose level at 5 mg/kg, ip administrated qd with streptozotocin for 5 days followed by compound administration alone for 2 more weeks; type: functional, organism-based; details: TDE = time-dependent effect

O=C(NCc1ccc(C(F)(F)F)cc1)c1cccc(CN2CCCCC2)c1
active: Activity [2] | inhibition [3] | Activity [4] | inhibition [5] | Activity [6] | Activity [8] | Activity [9] Tde
Non-Toxic: Activity [1]
314 mg/dL: Activity [7]

Source: ChEMBL document CHEMBL4038317, “Discovery of a Benzamide Derivative That Protects Pancreatic β-Cells against Endoplasmic Reticulum Stress” (J Med Chem, 2017)
